This note sets out measurements from ChEMBL document CHEMBL3045462, “Synthesis and fungicidal activity of novel 4,4'-bis(2' '-aryl-5' '-methyl/unsubstituted-4' '-oxo-thiazolidin-3' '-yl) bibenzyl” (2003).

Assay type in all cases: functional
Common to all, as to conditions: read-out: GI

Experiment [1] has as its system Penicillium citrinum. Briefly: Growth inhibition of Penicillium citrinum at 1000 ppm after 96 hr by poisoned food technique. The essentials:
(§1)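 Poisoned food technique in vitro: test compound mixed into Czapek's agar at 1000, 100 or 10 ppm, then Fusarium oxysporum or Penicillium citrinum grown on the medium. Growth inhibition was scored following previously described methods.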

Experiment [2] has as its system Penicillium citrinum. Nature of the experiment: Growth inhibition of Penicillium citrinum at 100 ppm after 96 hr by poisoned food technique. The method, boiled down: as §1
Experiment [3] relates to Fusarium oxysporum. Nature of the experiment: Growth inhibition of Fusarium oxysporum at 10 ppm after 96 hr by poisoned food technique. The essentials:
as §1

The subject of experiment [4] is Fusarium oxysporum. Nature of the experiment: Growth inhibition of Fusarium oxysporum at 1000 ppm after 96 hr by poisoned food technique. The method, boiled down:
as §1

Experiment [5] has as its system Fusarium oxysporum. Briefly: Growth inhibition of Fusarium oxysporum at 100 ppm after 96 hr by poisoned food technique. The essentials:
as §1

In experiment [6] the test system is Penicillium citrinum. Nature of the experiment: Growth inhibition of Penicillium citrinum at 10 ppm after 96 hr by poisoned food technique. The essentials:
as §1

Take `COc1ccc(/C=N/c2ccc(CCc3ccc(/N=C/c4ccc(OC)cc4)cc3)cc2)cc1`: the values for the inhibition of growth at 1000 ppm in the experiment with Penicillium citrinum [1] and with Fusarium oxysporum [4] were 58% and 46%, respectively. Also, the inhibition of growth at 100 ppm in the experiment on Penicillium citrinum [2] is 44%; in the experiment on Fusarium oxysporum [5], 36%. In addition, the inhibition of growth at 10 ppm in the experiment on Fusarium oxysporum [3] is 29%; with Penicillium citrinum [6], 21%.
As for `COc1ccc(/C=N/c2ccc(CCc3ccc(/N=C/c4ccc(OC)c(OC)c4)cc3)cc2)cc1OC`, the results for the inhibition of growth at 1000 ppm in the experiment with Penicillium citrinum [1] and in the experiment with Fusarium oxysporum [4] were 42% and 55%, respectively. Moreover, the inhibition of growth at 100 ppm was found to be 27% with Penicillium citrinum [2] and 43% in the experiment on Fusarium oxysporum [5]. Also, the figures for the inhibition of growth at 10 ppm in the experiment with Fusarium oxysporum [3] and in the experiment with Penicillium citrinum [6] were 31% and 19%, respectively.
As to `COc1ccc([C@@H]2SCC(=O)N2c2ccc(CCc3ccc(N4C(=O)CS[C@H]4c4ccc(OC)cc4)cc3)cc2)cc1`, the inhibition of growth at 1000 ppm in the experiment with Penicillium citrinum [1] is 46%; with Fusarium oxysporum [4], 61%. Moreover, the inhibition of growth at 100 ppm in the experiment with Penicillium citrinum [2] stood at 32%; in the experiment with Fusarium oxysporum [5] it was 50%. In addition, the inhibition of growth at 10 ppm in the experiment on Fusarium oxysporum [3] was 24%; in the experiment on Penicillium citrinum [6], 17%.
`C[C@@H]1S[C@@H](c2ccccc2)N(c2ccc(CCc3ccc(N4C(=O)[C@H](C)S[C@H]4c4ccccc4)cc3)cc2)C1=O`: the inhibition of growth at 1000 ppm in the experiment with Penicillium citrinum [1] and in the experiment on Fusarium oxysporum [4] was 100% in each case. Further, the inhibition of growth at 100 ppm in the experiment on Penicillium citrinum [2] was determined as 79%; in the experiment with Fusarium oxysporum [5], 81%. The inhibition of growth at 10 ppm in the experiment on Fusarium oxysporum [3] stood at 59%; in the experiment on Penicillium citrinum [6], 53%.
As for `COc1cc([C@@H]2S[C@@H](C)C(=O)N2c2ccc(CCc3ccc(N4C(=O)[C@H](C)S[C@H]4c4ccc(O)c(OC)c4)cc3)cc2)ccc1O`, the inhibition of growth at 1000 ppm amounted to 87% in the experiment with Penicillium citrinum [1] and 91% in the experiment on Fusarium oxysporum [4]. Moreover, the inhibition of growth at 100 ppm in the experiment on Penicillium citrinum [2] amounted to 58%; in the experiment on Fusarium oxysporum [5], 85%. The values for the inhibition of growth at 10 ppm in the experiment with Fusarium oxysporum [3] and with Penicillium citrinum [6] were 76% and 45%, respectively.
As for `C[C@@H]1S[C@@H](c2ccccc2O)N(c2ccc(CCc3ccc(N4C(=O)[C@H](C)S[C@H]4c4ccccc4O)cc3)cc2)C1=O`, the values for the inhibition of growth at 1000 ppm in the experiment on Penicillium citrinum [1] and in the experiment on Fusarium oxysporum [4] were 78% and 88%, respectively. The inhibition of growth at 100 ppm in the experiment with Penicillium citrinum [2] stood at 65%; in the experiment with Fusarium oxysporum [5], 71%. The inhibition of growth at 10 ppm is 30% in the experiment on Fusarium oxysporum [3] and 37% in the experiment with Penicillium citrinum [6].
Regarding `COc1cc([C@@H]2SCC(=O)N2c2ccc(CCc3ccc(N4C(=O)CS[C@H]4c4ccc(O)c(OC)c4)cc3)cc2)ccc1O`, the inhibition of growth at 1000 ppm came out at 73% with Penicillium citrinum [1] and 78% in the experiment with Fusarium oxysporum [4]. In addition, the inhibition of growth at 100 ppm in the experiment on Penicillium citrinum [2] was found to be 56%; in the experiment with Fusarium oxysporum [5] it was 65%. Moreover, the values for the inhibition of growth at 10 ppm with Fusarium oxysporum [3] and in the experiment with Penicillium citrinum [6] were 40% and 38%, respectively.
In the case of `O=C1CS[C@@H](c2ccccc2)N1c1ccc(CCc2ccc(N3C(=O)CS[C@H]3c3ccccc3)cc2)cc1`, the figures for the inhibition of growth at 1000 ppm with Penicillium citrinum [1] and in the experiment with Fusarium oxysporum [4] were 51% and 55%, respectively. Moreover, the inhibition of growth at 100 ppm stood at 20% in the experiment on Penicillium citrinum [2] and 30% in the experiment on Fusarium oxysporum [5]. Also, the inhibition of growth at 10 ppm with Fusarium oxysporum [3] worked out at 12%; in the experiment on Penicillium citrinum [6], 10%.
In the case of `COc1ccc([C@@H]2S[C@@H](C)C(=O)N2c2ccc(CCc3ccc(N4C(=O)[C@H](C)S[C@H]4c4ccc(OC)c(OC)c4)cc3)cc2)cc1OC`, the inhibition of growth at 1000 ppm with Penicillium citrinum [1] came out at 63%; in the experiment with Fusarium oxysporum [4] it was 71%. The inhibition of growth at 100 ppm with Penicillium citrinum [2] turned out to be 55%; with Fusarium oxysporum [5], 58%. For the same compound, the figures for the inhibition of growth at 10 ppm in the experiment with Fusarium oxysporum [3] and in the experiment with Penicillium citrinum [6] were 51% and 46%, respectively.
For `O=C1CS[C@@H](c2ccc(Cl)cc2)N1c1ccc(CCc2ccc(N3C(=O)CS[C@H]3c3ccc(Cl)cc3)cc2)cc1`, the inhibition of growth at 1000 ppm with Penicillium citrinum [1] worked out at 87%; with Fusarium oxysporum [4], 82%. Moreover, the inhibition of growth at 100 ppm amounted to 33% with Penicillium citrinum [2] and 43% in the experiment on Fusarium oxysporum [5]. Besides, the inhibition of growth at 10 ppm with Fusarium oxysporum [3] was found to be 15%; in the experiment with Penicillium citrinum [6], 8%.
For the compound `O=C1CS[C@@H](c2ccccc2O)N1c1ccc(CCc2ccc(N3C(=O)CS[C@H]3c3ccccc3O)cc2)cc1`, the inhibition of growth at 1000 ppm was found to be 67% in the experiment on Penicillium citrinum [1] and 61% in the experiment with Fusarium oxysporum [4]. Also, the inhibition of growth at 100 ppm in the experiment on Penicillium citrinum [2] is 40%; with Fusarium oxysporum [5] it was 50%. The figures for the inhibition of growth at 10 ppm with Fusarium oxysporum [3] and in the experiment on Penicillium citrinum [6] were 39% and 25%, respectively.
On to `C[C@@H]1S[C@@H](c2ccc(Cl)cc2)N(c2ccc(CCc3ccc(N4C(=O)[C@H](C)S[C@H]4c4ccc(Cl)cc4)cc3)cc2)C1=O`, for which the inhibition of growth at 1000 ppm in the experiment with Penicillium citrinum [1] is 68%; with Fusarium oxysporum [4] it was 75%. In addition, the inhibition of growth at 100 ppm stood at 42% with Penicillium citrinum [2] and 65% in the experiment with Fusarium oxysporum [5]. Moreover, the inhibition of growth at 10 ppm in the experiment on Fusarium oxysporum [3] was determined as 40%; in the experiment with Penicillium citrinum [6], 30%.
For `Oc1ccccc1/C=N/c1ccc(CCc2ccc(/N=C/c3ccccc3O)cc2)cc1`, the results for the inhibition of growth at 1000 ppm with Penicillium citrinum [1] and with Fusarium oxysporum [4] were 50% and 62%, respectively. For the same compound, the inhibition of growth at 100 ppm amounted to 33% in the experiment on Penicillium citrinum [2] and 53% with Fusarium oxysporum [5]. Further, the inhibition of growth at 10 ppm in the experiment on Fusarium oxysporum [3] stood at 25%; in the experiment with Penicillium citrinum [6], 23%.
In the case of `COc1cc(/C=N/c2ccc(CCc3ccc(/N=C/c4ccc(O)c(OC)c4)cc3)cc2)ccc1O`, the inhibition of growth at 1000 ppm with Penicillium citrinum [1] was found to be 57%; with Fusarium oxysporum [4] it was 51%. Also, the inhibition of growth at 100 ppm in the experiment with Penicillium citrinum [2] is 45%; with Fusarium oxysporum [5], 47%. In addition, the inhibition of growth at 10 ppm in the experiment with Fusarium oxysporum [3] came out at 48%; in the experiment on Penicillium citrinum [6] it was 37%.
Regarding `COc1ccc([C@@H]2S[C@@H](C)C(=O)N2c2ccc(CCc3ccc(N4C(=O)[C@H](C)S[C@H]4c4ccc(OC)cc4)cc3)cc2)cc1`, the inhibition of growth at 1000 ppm with Penicillium citrinum [1] was 88%; in the experiment on Fusarium oxysporum [4], 85%. Also, the figures for the inhibition of growth at 100 ppm in the experiment on Penicillium citrinum [2] and with Fusarium oxysporum [5] were 69% and 62%, respectively. For the same compound, the figures for the inhibition of growth at 10 ppm in the experiment on Fusarium oxysporum [3] and with Penicillium citrinum [6] were 41% and 45%, respectively.
With `COc1ccc([C@@H]2SCC(=O)N2c2ccc(CCc3ccc(N4C(=O)CS[C@H]4c4ccc(OC)c(OC)c4)cc3)cc2)cc1OC`, the inhibition of growth at 1000 ppm in the experiment with Penicillium citrinum [1] amounted to 67%; in the experiment on Fusarium oxysporum [4], 38%. In addition, the inhibition of growth at 100 ppm in the experiment on Penicillium citrinum [2] was 50%; with Fusarium oxysporum [5], 26%. Further, the inhibition of growth at 10 ppm in the experiment with Fusarium oxysporum [3] is 24%; in the experiment with Penicillium citrinum [6], 26%.
In the case of `Clc1ccc(/C=N/c2ccc(CCc3ccc(/N=C/c4ccc(Cl)cc4)cc3)cc2)cc1`, the values for the inhibition of growth at 1000 ppm with Penicillium citrinum [1] and in the experiment with Fusarium oxysporum [4] were 88% and 83%, respectively. In addition, the inhibition of growth at 100 ppm with Penicillium citrinum [2] worked out at 30%; in the experiment on Fusarium oxysporum [5], 47%. Moreover, the inhibition of growth at 10 ppm in the experiment with Fusarium oxysporum [3] worked out at 20%; in the experiment with Penicillium citrinum [6], 15%.
Regarding `C(=N\c1ccc(CCc2ccc(/N=C/c3ccccc3)cc2)cc1)/c1ccccc1`, the figures for the inhibition of growth at 1000 ppm with Penicillium citrinum [1] and in the experiment on Fusarium oxysporum [4] were 56% and 50%, respectively. Further, the figures for the inhibition of growth at 100 ppm in the experiment on Penicillium citrinum [2] and with Fusarium oxysporum [5] were 20% and 24%, respectively. Besides, the inhibition of growth at 10 ppm with Fusarium oxysporum [3] was determined as 9%; in the experiment on Penicillium citrinum [6], 13%.
